Fewer inactive variants are shown than the library holds.
B1: tRNA (parent)
chain: GUUCCGUUGGCGUAAUGGUAACGCGUCUCCCUCCUAAGGAGAAGACUGCGGGUUCGAGUCCCGUACGGAACG

Variants of: B1
Test: yeast fitness relative to wild type (ratio to wild type); higher = fitter; tRNA-Arg(CCU), competitive growth, 37 C, YPD
Procedure, shortened: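 Amplicons of the tRNA-Arg(CCU) gene were sequenced, 100-nucleotide paired-end, from the start population and from each end population of a pooled yeast competition. The competition, in six parallel replicates, lasted 24 hours in YPD at 37°C. Fitness relative to wild type was calculated from changes in genotype frequencies. Genotypes had to have ≥ 100 starting reads, and estimates < 0.5 were set to 0.5.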

With GUUCCGUUGGCGUAAUGGUAAGGCGUCUCCCUCCUAAGGAGAAGAAUGCGGGUUCGAGUCCCGUACGGAACG [C22G C46A] as the variant, how does the yeast fitness read?
The yeast fitness was 1.03.

For GUUCCGUUGGCGUAAUGGUAAUGCGUCUCCGUCCUAAGGAGAAGACUCCGGGUUCGAGUCCCGUACGGAACG [C22U C31G G48C], which yeast fitness is on record?
The yeast fitness was no more than 0.5.

Which yeast fitness does the source give for GUUCCCUCGGUGUAAUGGCUACGCGUCUCCCUCCUAAGGAGCAGACUGCGGGUUCGAGUCCCGUCCGGUACG [G6C U8C C11U U19C A20U A42C A65C A69U] here?
Its yeast fitness is no more than 0.5.

For GUUCUGUUGGCGUAAUGGUAACGCGUCUUCCUCCUAAGGAGAAGACUGCCGGUUCGAGACCCGUACGGAACG [C5U C29U G50C U59A], which yeast fitness is on record?
The yeast fitness was no more than 0.5.

With GUUCCGUUGGCCUCAUGGUUUCGCGUCUCCCUACUAAGGAGAAGACUACGGGUUCGAGUCCUGUACGGAACG [G12C A14C A20U A21U C33A G48A C62U] as the variant, how does the yeast fitness read?
Its yeast fitness is no more than 0.5.

For GUUCGGUUCGCGUAAUGGUUGCGGGUGUCCCUCCUAAGGAGAAGACUGCGGGUUCGAGUCCCGUACGGAACG [C5G G9C A20U A21G C24G C27G], which yeast fitness is on record?
The yeast fitness was 0.577.

Which yeast fitness does the source give for GUUCCGUUGGCGUACUGGUAACGCGUCUCCCUCCUGAGGAGAAGACUGUGGGUUCGAGUCCCGUACUGAACG [A15C A36G C49U G67U] here?
The yeast fitness was 0.632.

With GUUCCAUUGGCGUCAUGGUAACGCGUCUCCCUCCUAAGGAGAAGACUGCGGGUUCGAAUCCCGUACGGAACG [G6A A14C G58A] as the variant, how does the yeast fitness read?
The yeast fitness was 0.613.

For GUUCCGUUGGCGUAAUGGUAACGCGUCUCCCUUAUAACGAGAAGACUGCGGAUUCGAGUCCCGUACGGAACG [C33U C34A G38C G52A], which yeast fitness is on record?
Its yeast fitness is no more than 0.5.

With GUUCUGUUGGCGUAAUGGUAACGCGUCUCCCUCCUAAGGAGAAGUGUGCGGGUUCGAGUCCCGUACGGAACG [C5U A45U C46G] as the variant, how does the yeast fitness read?
Its yeast fitness is no more than 0.5.

Which yeast fitness does the source give for GUUCCGUUGGCGUAAUGGUAACGCGCCUCCCCCCUAGGGAGAAGACUGCGGGUUCGAGUCCCGUAUGGCACG [U26C U32C A37G C66U A69C] here?
Its yeast fitness is no more than 0.5.

For GUUCCGUUGGCGUAAUGGUAACGCGUCUCUCUCCUAAGGAGAAGAAUGCGGGUUCGAGUCCCGUAUGGAACG [C30U C46A C66U], which yeast fitness is on record?
The yeast fitness was 0.83.

With GUUCCGUUGGCGUAAUGGUAACGCGUCUCGCACCUAAGGUGCAGACUGCGGGUUCGAGUCCCGUCCGGAACG [C30G U32A A40U A42C A65C] as the variant, how does the yeast fitness read?
Its yeast fitness is no more than 0.5.

For GUUCCGUUGGCGUAAAGGUUACGGGUCUCCAUGCUAAGGAGAAGACUGCGGGUUCGAGUCACGUACCGAACG [U16A A20U C24G C31A C33G C61A G67C], which yeast fitness is on record?
The yeast fitness was no more than 0.5.

For GUUCCGAUGGCGUAAUGGUAACGCGUCUCCCUCCUUAGGAGAAGACUGCGGGUUCGAGUCCCGCACGGAACG [U7A A36U U64C], which yeast fitness is on record?
Its yeast fitness is no more than 0.5.

Which yeast fitness does the source give for GUUCCGUUGGCGUAAUGGUAACGUGUCUCCCUCCCAAGGAGAAGACUGCGGGUUCGAGUCCCGUACGGACCG [C24U U35C A70C] here?
Its yeast fitness is 0.671.

With GUUCCGUUGGCCUAAUGGUAACGCGUCUCCGUCCUAAGGAGAAGACUGGGGGUUGGAGUCCCGUACGGUACG [G12C C31G C49G C55G A69U] as the variant, how does the yeast fitness read?
The yeast fitness was 0.527.

For GUUCCGUCGGCGUAAUGGUAACGCGUCUCCCUCCUAAGGAGAACACUGCGGGUUCGAGUGCCGUACGGAACG [U8C G44C C60G], which yeast fitness is on record?
Its yeast fitness is 0.53.

With GUUCCGUUGGCGUAAUGGUAAUGCGUCUCUCUCCUAAGGCGAAGACUGCGGGUUAGAGUCCCGUGCGGAACG [C22U C30U A40C C55A A65G] as the variant, how does the yeast fitness read?
Its yeast fitness is no more than 0.5.

For GUUCCGUUGGCGUAAUGCUAACGCGUCUCCCUCCUAAGCAGAAGACUGCAGGUUCGAGUCCCGUACGGAACG [G18C G39C G50A], which yeast fitness is on record?
Its yeast fitness is no more than 0.5.

Which yeast fitness does the source give for GUUCCGUUGGCGUAAUGGUAAUGCGUUUCCCUCCUAAGGAGAAGACUGCGGGUUAGUGUCGCGUACGGAACG [C22U C27U C55A A57U C61G] here?
The yeast fitness was no more than 0.5.

With GUUCUGUUGGGGCAUUGGUAACGCGUCUCCCACCGAAGGAGAAGACUGCGGGUUAGAGUCGCGUACGGAACG [C5U C11G U13C A15U U32A U35G C55A C61G] as the variant, how does the yeast fitness read?
The yeast fitness was no more than 0.5.

Which yeast fitness does the source give for GUUCCGUUGGCGUAAUGGUAACCCGUCUCCCUCCUAAGGAGAAGACUGCGGGUUCGAGUCCCGUACAGAACG [G23C G67A] here?
Its yeast fitness is 0.56.

For GUUCCGUUGGCGUAAUGGUAACGCGUCUCCCUCCUAAGGAGAAGACUGCGGGUUCGAGUCCCGUCCCGAACG [A65C G67C], which yeast fitness is on record?
The yeast fitness was 0.782.

For GUUCUGUUGGCGUAAUGGUAACGCCUCUCCCUCCUAAGGAGUAGACUGCGGGUUCGAGUCCCGUACGGUACG [C5U G25C A42U A69U], which yeast fitness is on record?
Its yeast fitness is no more than 0.5.

With GUUCCGUUGGCGUAAUGGUAACGCGUCUCCCGCCUAAGGAGGAGACUGCGGGUUCGAGUCUCGUACGGAACG [U32G A42G C61U] as the variant, how does the yeast fitness read?
The yeast fitness was no more than 0.5.

With GUUCCGUUGGCGUAAUGGUAACGCGUCUCCCUCCAAAGGAGAAGACUGCGGGUUCGUGCCCCGUACGGAACG [U35A A57U U59C] as the variant, how does the yeast fitness read?
Its yeast fitness is no more than 0.5.

With GUUCCGUUGGCGUAAUGGUAACGUGUCUCCCUCAUAAGGAGAAGACUCCGGGUUCGAGUCCCGUACGGAACG [C24U C34A G48C] as the variant, how does the yeast fitness read?
Its yeast fitness is 0.693.

Which yeast fitness does the source give for GUUCCGGUGGCGUAAUGGUAACGCGUCUCCCUCCUAAGGAGAUGACUGCGGGUUCGAGUCCCGUACGGAACG [U7G A43U] here?
Its yeast fitness is 0.914.

With GCUCCGUUGGAGUAAUGGUAAGGCGUCUCCCUCCUAAGGAAACGACUGCGCGUUCGAGUCCCGUAUCGAACG [U2C C11A C22G G41A A43C G51C C66U G67C] as the variant, how does the yeast fitness read?
Its yeast fitness is no more than 0.5.

Which yeast fitness does the source give for GUUCCGUUGGCGUAUUGGUAACGCGUCUCCCUCCUAGGGAGAAGACUGCGGGUUCGAGUCCCGUACGGAACG [A15U A37G] here?
Its yeast fitness is 0.66.

Which yeast fitness does the source give for GUUCCGUCGGCGUAAUGGUAACGCGUCUCCCUCCUAAGGAGAAGACUGCGGGUUUGAGUCCCAUACGGAACG [U8C C55U G63A] here?
The yeast fitness was 0.552.

With GUUCCGUUGGCGUAAUGGUAACGCGUCUUCCUACUAAGGAGAAGACUGCGGGUUCGAGUCCCGUACGGAACG [C29U C33A] as the variant, how does the yeast fitness read?
Its yeast fitness is 0.7.

For GUUCCGUUCGCGUAAUGGUAACGUGGCUCCCUCCUAAGGAGAAGACUGCGGGUUCGAGUCCUGUACGGAACG [G9C C24U U26G C62U], which yeast fitness is on record?
The yeast fitness was no more than 0.5.

Which yeast fitness does the source give for GUUCCGUUGGCGUACUGGUAACGCGUCUCCCACCUAAGGAGAAGACUGCGGGUUCGAGUCCCGUACGGAACG [A15C U32A] here?
Its yeast fitness is 0.595.

Which yeast fitness does the source give for GUUCCGUUGGCGUAAUGGUAACGCGUCUCCCUCCUAAGGAGAAGACUGCGGGUUCGCGUCCCGUACGAAACG [A57C G68A] here?
The yeast fitness was 0.701.

For GUUCCGUUGGCGUAAUGGUAACGCGUCUCCCUCCUAAGGAAGAGACUGCGGGUUCGAGUCCCGUACGGAACG [G41A A42G], which yeast fitness is on record?
Its yeast fitness is 0.911.

For GUUCCGUUGGUGUAUUGGUAACGCGUCUCCCUCCUAAAGAGAAGACUGCGGGUUCGAGUCCCGUACGGAACG [C11U A15U G38A], which yeast fitness is on record?
The yeast fitness was no more than 0.5.

— the RNAGym collection of RNA variant scans (doi:10.1126/science.aae0568)
